Results published in ChEMBL document CHEMBL1765074, “Synthesis, evaluation and structural studies of antiproliferative tubulin-targeting azetidin-2-ones” (Bioorg Med Chem, 2011).

Columns and labels:
MCF7 [1] = test: Antiproliferative activity against human MCF7 cells by MTT assay; type: functional, cell-based
Method in brief: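 MCF-7 cells grown in Eagle's MEM with 10% FBS, 2 mM L-glutamine, penicillin/streptomycin and 1% non-essential amino acids. Seeded at 2.5×10^4 cells/mL, left 24 h at 37°C, then treated 72 h across 1 nM–100 μM from ethanol stocks (vehicle 1% v/v). MTT at 1 mg/mL final for 2 h in darkness, DMSO solubilisation, absorbance read. IC50 is the mean of at least three experiments in triplicate.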

MDA-MB-231 [2] = test: Antiproliferative activity against human MDA-MB-231 cells; type: functional; conditions: read-out: LC50 (the source's name)
[3] = Antiproliferative activity against human […] cells; type: functional; conditions: read-out: LC50 (the source's name)
MOLT-4 = test: Antiproliferative activity against human MOLT4 cells; type: functional; conditions: read-out: LC50 (the source's name)
OVCAR-5 = test: Antiproliferative activity against human OVCAR5 cells; type: functional; conditions: read-out: LC50 (the source's name)
HCC 2998 = test: Antiproliferative activity against human HCC2998 cells; type: functional; conditions: read-out: LC50 (the source's name)
DU-145 = test: Antiproliferative activity against human DU145 cells; type: functional; conditions: read-out: LC50 (the source's name)
A549 = test: Antiproliferative activity against human A549 cells; type: functional; conditions: read-out: LC50 (the source's name)
SK-MEL-5 = test: Antiproliferative activity against human SK-MEL-5 cells; type: functional; conditions: read-out: LC50 (the source's name)
HOP-62 = test: Antiproliferative activity against human HOP62 cells; type: functional; conditions: read-out: LC50 (the source's name)
HOP-92 = test: Antiproliferative activity against human HOP92 cells; type: functional; conditions: read-out: LC50 (the source's name)
LOX IMVI = test: Antiproliferative activity against human LOXIMVI cells; type: functional; conditions: read-out: LC50 (the source's name)
ACHN = test: Antiproliferative activity against human ACHN cells; type: functional; conditions: read-out: LC50 (the source's name)
SN12C = test: Antiproliferative activity against human SN12C cells; type: functional; conditions: read-out: LC50 (the source's name)
HL-60(TB) = test: Antiproliferative activity against human HL-60(TB) cells; type: functional; conditions: read-out: LC50 (the source's name)
MDA-MB-231 [4] = test: Antiproliferative activity against human MDA-MB-231 cells by MTT assay; type: functional, cell-based
Method in brief: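 MDA-MB-231 cells in DMEM with 10% FBS, 2 mM L-glutamine and penicillin/streptomycin were seeded at 2.5×10^4 cells/mL and held 24 h at 37°C. They then got ethanol-stock compound over 1 nM–100 μM (vehicle 1% v/v ethanol) for 72 h. MTT at 1 mg/mL final was added for 2 h in the dark, then DMSO for 20 min before absorbance. Untreated = 100% viability. IC50 is the mean ± S.E.M. of ≥3 triplicate experiments.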

T47D = test: Antiproliferative activity against human T47D cells; type: functional; conditions: read-out: LC50 (the source's name)
SK-OV-3 = test: Antiproliferative activity against human SKOV3 cells; type: functional; conditions: read-out: LC50 (the source's name)
NCI/ADR-RES = test: Antiproliferative activity against human NCI/ADR-RES cells; type: functional; conditions: read-out: LC50 (the source's name)
UACC-257 = test: Antiproliferative activity against human UACC257 cells; type: functional; conditions: read-out: LC50 (the source's name)
NCI-H23 = test: Antiproliferative activity against human NCI-H23 cells; type: functional; conditions: read-out: LC50 (the source's name)
786-0 = test: Antiproliferative activity against human 786-0 cells; type: functional; conditions: read-out: LC50 (the source's name)
CAKI-1 = test: Antiproliferative activity against human Caki1 cells; type: functional; conditions: read-out: LC50 (the source's name)
SNB-19 = test: Antiproliferative activity against human SNB19 cells; type: functional; conditions: read-out: LC50 (the source's name)
NCI-H226 = test: Antiproliferative activity against human NCI-H226 cells; type: functional; conditions: read-out: LC50 (the source's name)
IGROV-1 = test: Antiproliferative activity against human IGROV1 cells; type: functional; conditions: read-out: LC50 (the source's name)
HCT-15 = test: Antiproliferative activity against human HCT15 cells; type: functional; conditions: read-out: LC50 (the source's name)
MCF7 [5] = test: Antiproliferative activity against human MCF7 cells; type: functional; conditions: read-out: LC50 (the source's name)
SNB-75 = test: Antiproliferative activity against human SNB75 cells; type: functional; conditions: read-out: LC50 (the source's name)
PC-3 = test: Antiproliferative activity against human PC3 cells; type: functional; conditions: read-out: LC50 (the source's name)
M14 = test: Antiproliferative activity against human M14 cells; type: functional; conditions: read-out: LC50 (the source's name)
OVCAR-8 = test: Antiproliferative activity against human OVCAR8 cells; type: functional; conditions: read-out: LC50 (the source's name)
CCRF-CEM = test: Antiproliferative activity against human CCRF-CEM cells; type: functional; conditions: read-out: LC50 (the source's name)
MDA-MB-435 = test: Antiproliferative activity against human MDA-MB-435 cells; type: functional; conditions: read-out: LC50 (the source's name)
SF-295 = test: Antiproliferative activity against human SF295 cells; type: functional; conditions: read-out: LC50 (the source's name)
TK-10 = test: Antiproliferative activity against human TK10 cells; type: functional; conditions: read-out: LC50 (the source's name)
SW-620 = test: Antiproliferative activity against human SW620 cells; type: functional; conditions: read-out: LC50 (the source's name)
SF-539 = test: Antiproliferative activity against human SF539 cells; type: functional; conditions: read-out: LC50 (the source's name)
KM12 = test: Antiproliferative activity against human KM12 cells; type: functional; conditions: read-out: LC50 (the source's name)
OVCAR-4 = test: Antiproliferative activity against human OVCAR4 cells; type: functional; conditions: read-out: LC50 (the source's name)
SK-MEL-28 = test: Antiproliferative activity against human SK-MEL-28 cells; type: functional; conditions: read-out: LC50 (the source's name)
RPMI-8226 = test: Antiproliferative activity against human RPMI8226 cells; type: functional; conditions: read-out: LC50 (the source's name)
MDA-MB-468 = test: Antiproliferative activity against human MDA-MB-468 cells; type: functional; conditions: read-out: LC50 (the source's name)
K562 = test: Antiproliferative activity against human K562 cells; type: functional; conditions: read-out: LC50 (the source's name)
Malme-3M = test: Antiproliferative activity against human MALME-3M cells; type: functional; conditions: read-out: LC50 (the source's name)
UACC-62 = test: Antiproliferative activity against human UACC62 cells; type: functional; conditions: read-out: LC50 (the source's name)
NCI-H522 = test: Antiproliferative activity against human NCI-H522 cells; type: functional; conditions: read-out: LC50 (the source's name)
SK-MEL-2 = test: Antiproliferative activity against human SK-MEL-2 cells; type: functional; conditions: read-out: LC50 (the source's name)
EKVX = test: Antiproliferative activity against human EKVX cells; type: functional; conditions: read-out: LC50 (the source's name)
U-251 = test: Antiproliferative activity against human U251 cells; type: functional; conditions: read-out: LC50 (the source's name)
BT-549 = test: Antiproliferative activity against human BT549 cells; type: functional; conditions: read-out: LC50 (the source's name)
SF-268 = test: Antiproliferative activity against human SF268 cells; type: functional; conditions: read-out: LC50 (the source's name)
RXF 393 = test: Antiproliferative activity against human RXF393 cells; type: functional; conditions: read-out: LC50 (the source's name)
HCT-116 = test: Antiproliferative activity against human HCT116 cells; type: functional; conditions: read-out: LC50 (the source's name)
COLO 205 = test: Antiproliferative activity against human COLO205 cells; type: functional; conditions: read-out: LC50 (the source's name)
UO-31 = test: Antiproliferative activity against human UO31 cells; type: functional; conditions: read-out: LC50 (the source's name)
A498 = test: Antiproliferative activity against human A498 cells; type: functional; conditions: read-out: LC50 (the source's name)
NCI-H460 = test: Antiproliferative activity against human NCI-H460 cells; type: functional; conditions: read-out: LC50 (the source's name)

## COc1ccc([C@H]2N(c3cc(OC)c(OC)c(OC)c3)C(=O)C2(c2ccccc2)c2ccccc2)cc1 (mixture of isomers)
MCF7 [1]
  IC50: 43200 nM

## COc1ccc([C@@H]2C(c3cccs3)C(=O)N2c2cc(OC)c(OC)c(OC)c2)cc1 (mixture of isomers)
MDA-MB-231 [2]
  CC50: > 100 µM
[3]
  CC50: > 100 µM
MOLT-4
  CC50: > 100 µM
OVCAR-5
  CC50: > 100 µM
HCC 2998
  CC50: > 100 µM
DU-145
  CC50: > 100 µM
A549
  CC50: > 100 µM
SK-MEL-5
  CC50: > 100 µM
HOP-62
  CC50: > 100 µM
HOP-92
  CC50: > 100 µM
LOX IMVI
  CC50: > 100 µM
ACHN
  CC50: > 100 µM
SN12C
  CC50: > 100 µM
HL-60(TB)
  CC50: > 100 µM
MDA-MB-231 [4]
  IC50: 190 nM
T47D
  CC50: > 100 µM
SK-OV-3
  CC50: > 100 µM
NCI/ADR-RES
  CC50: > 100 µM
UACC-257
  CC50: > 100 µM
NCI-H23
  CC50: > 100 µM
786-0
  CC50: > 100 µM
CAKI-1
  CC50: > 100 µM
SNB-19
  CC50: > 100 µM
NCI-H226
  CC50: > 100 µM
IGROV-1
  CC50: > 100 µM
HCT-15
  CC50: > 100 µM
MCF7 [5]
  CC50: > 100 µM
SNB-75
  CC50: > 100 µM
PC-3
  CC50: > 100 µM
M14
  CC50: > 100 µM
OVCAR-8
  CC50: > 100 µM
CCRF-CEM
  CC50: > 100 µM
MDA-MB-435
  CC50: > 100 µM
SF-295
  CC50: > 100 µM
TK-10
  CC50: > 100 µM
MCF7 [1]
  IC50: 64 nM
SW-620
  CC50: > 100 µM
SF-539
  CC50: > 100 µM
KM12
  CC50: > 100 µM
OVCAR-4
  CC50: > 100 µM
SK-MEL-28
  CC50: > 100 µM
RPMI-8226
  CC50: > 100 µM
MDA-MB-468
  CC50: > 100 µM
K562
  CC50: > 100 µM
Malme-3M
  CC50: > 100 µM
UACC-62
  CC50: > 100 µM
NCI-H522
  CC50: > 100 µM
SK-MEL-2
  CC50: > 100 µM
EKVX
  CC50: > 100 µM
U-251
  CC50: > 100 µM
BT-549
  CC50: > 100 µM
SF-268
  CC50: > 100 µM
RXF 393
  CC50: > 100 µM
HCT-116
  CC50: > 100 µM
COLO 205
  CC50: > 100 µM
UO-31
  CC50: > 100 µM
A498
  CC50: > 100 µM
NCI-H460
  CC50: > 100 µM

## COc1ccc([C@@H]2C(Cc3cccs3)C(=O)N2c2cc(OC)c(OC)c(OC)c2)cc1 (mixture of isomers)
MCF7 [1]
  IC50: 1640 nM

## COc1cc(N2C(=O)[C@H](c3cccs3)[C@H]2c2ccc3ccccc3c2)cc(OC)c1OC (mixture of isomers)
MCF7 [1]
  IC50: 120 nM

## COc1cc(N2C(=O)[C@H](c3cccs3)[C@H]2c2cccs2)cc(OC)c1OC (mixture of isomers)
MCF7 [1]
  IC50: 910 nM

## COc1ccc([C@@H]2C(c3cccs3)C(=O)N2c2cc(OC)c(OC)c(OC)c2)cc1[N+](=O)[O-] (mixture of isomers)
MCF7 [1]
  IC50: 370 nM

## COc1ccc([C@@H]2C(c3cccc4ccccc34)C(=O)N2c2cc(OC)c(OC)c(OC)c2)cc1 (mixture of isomers)
MCF7 [1]
  IC50: 11300 nM

## COc1ccc([C@@H]2C(c3ccc4ccccc4c3)C(=O)N2c2cc(OC)c(OC)c(OC)c2)cc1 (mixture of isomers)
MCF7 [1]
  IC50: 2500 nM

## COc1ccc([C@@H]2C(c3ccoc3)C(=O)N2c2cc(OC)c(OC)c(OC)c2)cc1 (mixture of isomers)
MCF7 [1]
  IC50: 150 nM

## COc1ccc([C@@H]2C(c3ccsc3)C(=O)N2c2cc(OC)c(OC)c(OC)c2)cc1 (mixture of isomers)
MCF7 [1]
  IC50: 60 nM

## COc1ccc([C@@H]2C(c3ccc(C)s3)C(=O)N2c2cc(OC)c(OC)c(OC)c2)cc1 (mixture of isomers)
MCF7 [1]
  IC50: 250 nM

## COc1ccc([C@@H]2C(c3cc4ccccc4s3)C(=O)N2c2cc(OC)c(OC)c(OC)c2)cc1 (mixture of isomers)
MCF7 [1]
  IC50: 850 nM

## COc1ccc([C@@H]2[C@@H](C(O)c3ccsc3)C(=O)N2c2cc(OC)c(OC)c(OC)c2)cc1 (mixture of isomers)
MCF7 [1]
  IC50: 990 nM

## COc1cc(N2C(=O)[C@H](c3cccs3)[C@H]2c2cccc3ccccc23)cc(OC)c1OC (racemic)
MCF7 [1]
  IC50: 620 nM
